Measured values reported in PubChem BioAssay.
A number with no mark means an inactive call. Inconclusive results are not listed. The source made the active and inactive calls.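 How the source made its calls, unless noted: active means inhibition over a set limit, the all-compound mean plus 3 SD, in both replicate runs; inconclusive means over that limit in just one replicate run; inactive means at or under that limit in both runs.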

Key:
[1] = S. cerevisiae growth inhibition in permissive medium (OD615), pilot counter-assay for S. cerevisiae lifespan shortening project, permissive growth control (AID 705;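 active means growth inhibition above 25% in both replicates, a cutoff set 3 SD above the mean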); conditions: OD615, 24 h, at 10 µM, active compounds read high
How it was run: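 System: Engineered DeaD yeast | Buffer or medium: SC raffinose/galactose permissive medium | Incubation: Cells pre-grown 4 h, then 24 h compound exposure, 30 °C humidified | Measured by: Absorbance (optical density) at 615 nm | Read-out: Reduction in yeast growth (OD615)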

[2] = S. cerevisiae growth inhibition in restrictive medium, OD615, pilot screen, restrictive growth control, yeast lifespan reduction project (AID 706;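 active means growth inhibition above a set limit, 3 SD over mean compound inhibition, in both replicates, cut at about 43% in these data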;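 further: modified DeaD lifespan yeast strain shifted to restrictive glucose medium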); conditions: OD615, 48 h, at 10 µM, active compounds read high
How it was run: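 Material: modified S. cerevisiae; Medium: glucose-based CSMM-D restrictive medium; Compound dosing: one concentration, 10 µM final, 0.25% DMSO; Incubation: 48 h compound exposure at 30 °C; Measured by: OD615.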

[3] = doxorubicin toxicity protection in MRP-1 cells – H69AR cells, CellTiter-Glo, duplicate, MRP-1 activator project, pilot screen (AID 807;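 active means viability increase at or above a cutoff of the median across tested compounds plus 3 SD, cut at about 8.5% in these data, passing the limit was not always enough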;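 further: compound pretreatment 18-22 h then 72 h combined with doxorubicin; 0% = doxorubicin alone and 100% = vehicle without doxorubicin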); conditions: H69AR viability with doxorubicin, CellTiter-Glo luminescence; at 10 µM; active compounds read high
[4] = RAM pathway blockade in budding yeast – dse1pr::URA3 reporter, 5-FOA selection, pilot screen (AID 869);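 further: 0% = DMSO wells with no growth and 100% = 10 µM 1-NA-PP1 with full growth; RAM network block rescues cells from 5-FOA so hits raise OD615 growth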; conditions: S. cerevisiae dse1pr::URA3 5-FOA growth, OD615, 2 d; at 10 µM; active compounds read high; strain carries analog-sensitive mutant Cbk1 kinase
[5] = RAM signaling pathway blockade in yeast – S. cerevisiae, Pdr1DBD-CYC8 efflux-inhibited sensitized strain, primary screen (AID 1298;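 active means RAM network inhibition above 8.4% in each of two replicates, 3 SD over the compound average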;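 further: 0% = DMSO untreated cells without growth and 100% = 10 µM 1-NA-PP1 full growth; higher means more yeast growth rescued from 5-FOA killing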); conditions: S. cerevisiae cbk1-as DSE1-URA3 strain, 5-FOA growth OD615, 2 d; at 50 µM; active compounds read high
[6] = viability of PTEN-null HCT116 cells – cell-based, HCT116 clonal line, CellTiter-Glo, pilot screen (AID 824;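 active means viability at or below 27.92% in each of two runs, the all-compound median minus 4 SD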;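 further: 0% = 20 µM Hyamine control and 100% = vehicle cell control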); conditions: HCT116 PTEN-deleted viability, 60 h, at 10 µM, active compounds read low
[7] = viability of HCT116 without oncogenic beta-catenin – human colon tumor cells, pilot screen (AID 823;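 active means cell viability at or below a set limit in both duplicate runs, the limit being the all-compound median minus 4 SD, cut at about 23% in these data, passing the limit was not always enough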;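 further: 0% = wells killed by 20 µM Hyamine and 100% = untreated DMSO cell wells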); conditions: HCT116 beta-catenin knockout viability, CellTiter-Glo, 60 h; at 10 µM; active compounds read low

SMILES | growth inhibition [1] | growth inhibition [2] | viability increase [3] | inhibition [4] | RAM network inhibition [5] | viability [6] | viability [7]
CCOC(=O)C1=C(C)N=c2s/c(=C\c3ccncc3)c(=O)n2C1c1ccc2c(c1)OCO2 (centres undefined) | -12% | 23.8% | -7.87% | 3.46% | 8.86% | – | –
CCN1CCN(c2cc(C)c3cc(NC(=O)c4ccc(Br)o4)ccc3n2)CC1 | -8.91% | -15.6% | -8.37% | 1.75% | 0.84% | – | –
CSc1nc(N2CCN(CCO)CC2)c2sc3nc(-c4ccco4)c4c(c3c2n1)CCC4 | -5.56% | -10.7% | -8.19% | -1.67% | -2.9% | – | –
Cc1ccc(CNC(=O)c2oc3ccc(S(=O)(=O)N4CCC5(CC4)OCCO5)cc3c2C)cc1 | -11% | -10% | -0.6% | 1.35% | 2.87% | 52.6% | –
CSc1nc2c(cnn2-c2ccc(C)c(C)c2)c(=O)[nH]1 | 3.89% | 1.82% | -8.82% | 2.08% | 0.57% | – | –
Cc1nc(N2CCN(Cc3ccc4c(c3)OCO4)CC2)c2oc3ccccc3c2n1 | -0.195% | -1.24% | -4.93% | 2% | 4.68% | – | –
CCOC(=O)COc1cccc2c(=O)n(CC(=O)NCc3ccc4c(c3)OCO4)ccc12 | -18.3% | -15.8% | -5.67% | 3.72% | 6.61% | 27.3% (active) | –
CN1C(=O)C(O)(CC(=O)c2ccccn2)c2cc(Br)ccc21 (centres undefined) | -0.08% | 6.53% | -7.14% | 0.9% | 3.11% | – | –
OC(COc1ccc(C2C=CCC2)cc1)CN1CCCCC1 (centres undefined) | 0.36% | -8.12% | -4.7% | 1.75% | 3.83% | – | –
O=C(CCS(=O)(=O)c1ccccc1)Nc1nc2c(s1)CCCC2 | -16.6% | -17.7% | -8.89% | 0.495% | 3.5% | – | –
O=C(Cn1c(=O)oc2cc(S(=O)(=O)N3CCCC3)ccc21)NCc1ccccn1 | 8.21% | 0.96% | – | 1.01% | -0.87% | 104% | 107%
Cc1cc(N2CCN(S(=O)(=O)c3ccc(Cl)cc3)CC2)c2ccccc2n1 | -3.2% | -2.46% | -2.62% | -0.15% | 2.74% | – | –
Oc1c(C(c2cccs2)N2CCN(c3cccc(Cl)c3)CC2)sc2ncnn12 (centres undefined) | -8.2% | 5.16% | – | 1.94% | 3.42% | 90.5% | 88.1%
O=C(Nc1nnc(-c2cccs2)o1)c1cccc(Oc2ccccc2)c1 | 16.2% | 24.4% | -6.06% | 1.83% | 2.76% | – | –
O=C(CSc1nc(-c2ccco2)cc(C(F)(F)F)n1)Nc1ccc(C(=O)N2CCCCC2)cc1 | 0.645% | -0.65% | -2.87% | 1.97% | 3.42% | – | –
COc1cc(C)c(C(C)C)cc1S(=O)(=O)n1cnc(C)c1 | 0.115% | 6.4% | -3.58% | 0.425% | 4.02% | 37.8% | –
O=C(CSc1oc(-c2ccc(F)cc2)nc1S(=O)(=O)c1ccc(F)cc1)NCC1CCCO1 (centres undefined) | -8.11% | -3.3% | -7.22% | 1.05% | 6.87% | – | –
COc1ccc(Cl)cc1N1C(=O)C2CCCN2C1c1ccc(F)c(F)c1 (centres undefined) | -5.22% | -6.92% | – | 1.33% | 6.15% | 92.7% | 98.1%
COc1ccc(NC(=O)NCCCN2CCN(c3cc(C)ccc3C)CC2)cc1 | -11.2% | -19.5% | -6.14% | 0.485% | 2.1% | – | –
COc1cc(C(c2sc3ncnn3c2O)N2CCN(c3ccccc3F)CC2)cc(OC)c1OC (centres undefined) | 1.67% | -0.84% | – | 2.5% | 5.34% | 105% | 103%
COc1ccc(N2CCN(CCNC(=O)CCNS(=O)(=O)c3cccs3)CC2)cc1 | -5.45% | -5.3% | -0.82% | 1.71% | 2.25% | 96.3% | –

SMILES | growth inhibition [1] | growth inhibition [2] | viability increase [3] | inhibition [4] | RAM network inhibition [5] | viability [6] | viability [7]
COc1cc2c(cc1NC(=O)c1ccco1)CCCC2 | 3.87% | -4.68% | -6.9% | 2.06% | 2.56% | 81.1% | –
CCn1c(=O)c(=O)[nH]c2cc(C(=O)NC3CCCc4ccccc43)ccc21 (centres undefined) | -2.89% | -5.91% | -5.19% | 1.7% | 3.67% | – | –
Cc1ccccc1CN1C(=O)C(O)(CC(=O)c2ccncc2)c2ccccc21 (centres undefined) | -11.4% | -5.55% | -5.61% | 1.28% | 5.38% | – | –
Cc1cc(NC(=O)COC(=O)C2CCN(S(=O)(=O)c3ccc(Cl)cc3)CC2)no1 | 4.11% | -2.37% | -2.01% | 1.19% | 1.38% | 98.9% | –
COc1cccc(C(=O)Nc2nnc(-c3ccc(Cl)cc3)o2)c1 | 2.17% | 2.42% | -3.33% | 1.6% | -1.16% | – | –
COc1cc(C(=O)N2CCN(c3ccc(C)cc3C)CC2)cc(OC)c1OC | -4.88% | 2.84% | -5% | 0.135% | 4.77% | – | –
O=C(Nc1nnc(-c2cccs2)o1)c1cccc(F)c1 | -18.7% | 9.29% | -1.42% | 0.745% | 3.47% | – | –
CCC(C)NC(=O)c1cn(C)c(=O)c2cc(OC)c(OC)cc12 (centres undefined) | -6.39% | -12.4% | -3.24% | 1.1% | 5.28% | 99.7% | –
CCc1nnc(NC(=O)c2ccc(S(=O)(=O)N(CC)CC)cc2)s1 | -7.41% | -3.27% | – | 1.52% | -0.37% | 90.9% | 104%
O=C1Cc2ccccc2C(=O)N1CCc1ccccc1 | 12.3% | 66% (active) | – | 1.75% | 2.61% | 92.8% | 97.2%
COc1ccc(S(=O)(=O)Cc2ccc(C(=O)N3CCN(c4ccc(Cl)cc4)CC3)o2)cc1 | 2.93% | -3.86% | -4.86% | 0.375% | 6.31% | – | –
c1coc(CNc2c3c(nc4ccccc24)CCC3)c1 | -9.23% | -0.365% | -5.72% | -0.205% | 0.83% | – | –
C/C(CC(O)c1ccc2ccccc2n1)=N/O (centres undefined) | 1.34% | 1.94% | -0.7% | 0.445% | 1.08% | 103% | –
Cn1nc(-c2ccc(Cl)cc2)c2cc(C(=O)NCCN3CCOCC3)sc21 | -4.46% | -5.2% | -7.41% | 0.45% | -1.47% | – | –
CCc1ccc(NC(=O)Cn2c(=O)oc3cc(S(=O)(=O)N4CCOCC4)ccc32)cc1 | -11% | -13.3% | – | 1.83% | 8.19% | 89.2% | 99.8%
CCOc1ccc(S(=O)(=O)N(C)c2ccc(OCC(=O)Nc3ccc4[nH]c(=O)[nH]c4c3)cc2)cc1 | -7.61% | -11.1% | -4.94% | 0.8% | 7.12% | 94.1% | –
CC1=C(C(=O)OCc2ccc3c(c2)OCO3)C(c2ccccc2)NC(=O)N1 (centres undefined) | -12% | -9.41% | -4.88% | 1.81% | 2.03% | – | –
CCOc1ccc(-c2cc(CCCC(=O)Nc3cccc(OC)c3)no2)cc1 | -6.04% | 3.52% | -5.12% | 3.28% | 0.05% | – | –
CCOCCn1c(-c2ccc(OC)cc2)nc2ccccc21 | -16.9% | -10.7% | – | 1.63% | 5.07% | 82.8% | 93.6%
Cc1onc(-c2ccccc2)c1C(=O)Nc1nnc(N(C)Cc2ccccc2)s1 | -12.4% | -20.5% | – | 1.02% | 9.12% | 88.8% | 89.8%
COc1ccc(-n2c(Cc3cc(=O)[nH]c(=O)[nH]3)nnc2SCC(=O)N2CCC(C)CC2)cc1 | -11.5% | 4.4% | – | 2.92% | 0.47% | 96.9% | 98.2%
